# Reference: paper PMC2841041 (Developmental cell, 2010)
# Peptide text beside a SMILES is read from it. * marks the point of attachment. Cbz = O=C(OCc1ccccc1)*; CH2F = FC*
# T1: recombinant μ4 C-terminal domain (Homo sapiens, UniProt O00189, C235S/C431S)
# T1 sequence (O00189 160-453 C235S/C431S): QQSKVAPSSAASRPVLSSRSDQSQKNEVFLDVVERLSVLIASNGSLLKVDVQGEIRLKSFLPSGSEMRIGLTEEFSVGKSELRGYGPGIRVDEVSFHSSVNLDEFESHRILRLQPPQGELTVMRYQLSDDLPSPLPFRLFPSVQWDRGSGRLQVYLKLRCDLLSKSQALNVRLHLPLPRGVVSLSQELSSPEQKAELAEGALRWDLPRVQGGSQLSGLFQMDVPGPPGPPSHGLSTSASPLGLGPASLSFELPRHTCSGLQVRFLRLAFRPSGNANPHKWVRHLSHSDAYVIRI
# T2: recombinant μ4 C-terminal domain (160–453; C235S, C431S) (human, UniProt O00189 160-453, C235S | C431S)
# T2 sequence (looked up): T1 sequence (O00189 160-453 C235S/C431S)
# B1: synthetic ENPTYKFFEQ peptide derived from the APP tail (peptide)
# peptide: ENPTYKFFEQ
# Experiments:
# HeLa cells = experiment: Pulse-chase / immunoblot analysis of APP processing and CTF levels; assay type: cell-based; settings: 250 nM DAPT; decrease elicited by FFE mutation or μ4 depletion
# [1] = test system: HeLa cells expressing APP-CFP; experiment: Immunoblot of APP-CFP fragments; assay type: cell-based; settings: for C31 fragment levels/formation: DAPT-treated cells
# Outline: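 HeLa cells transfected (Lipofectamine 2000, 1 h, 37°C, no FBS) with C-terminally CFP-tagged APP (wild-type, D664A or F689A/F690A/E691A), or μ4-siRNA-depleted twice and then APP-CFP-transfected. Analysed 8–16 h post-transfection after 16 h ± 250 nM DAPT, 100 μM E-64 and/or 200 μM Z-VAD-FMK. Pellet/supernatant fractionation in some runs. SDS-PAGE, anti-GFP immunoblot. Fragment levels given as mean ± SD of three experiments.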
# [2] = test system: HeLa cells expressing CTFβ-GFP; experiment: Processing of CTFβ-GFP; assay type: cell-based; settings: immunoblot, antibody to GFP; for CTFα and C31 from CTFβ-GFP: DAPT-treated cells
# Outline: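 CTFβ-GFP (wild-type, D664A or F689A/F690A/E691A) expressed in HeLa cells, or in mock- or μ4-siRNA-depleted cells. Same handling: lipofection, 8–16 h, then 16 h ± 250 nM DAPT, 100 μM E-64 and/or 200 μM Z-VAD-FMK, anti-GFP immunoblot; mean ± SD, n=3. Aβ: 4 h [35S]Met-Cys labelling at 37°C, medium immunoprecipitated with 6E10, Tricine 10–20% gels, fluorography; mean ± SD, n=4.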
# [3] = test system: APP distribution in HeLa cells; experiment: Immunofluorescence microscopy, intracellular distribution of APP; assay type: cell-based
# [4] = test system: ε, β4 and σ4 subunits of AP-4; experiment: Y2H of APP tail with other AP-4 subunits; assay type: binding
# μ4 subunit of AP-4 = experiment: Yeast two-hybrid; assay type: binding, human; settings: His-deficient plates, 30°C
# mutant μ4 = experiment: Yeast two-hybrid; assay type: binding, human
# Outline: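 Yeast co-transformed with Gal4ad fused to wild-type or point-mutant human μ4 (mutations introduced by site-directed mutagenesis) and Gal4bd fused to the APP tail (human APP695 template). Cells spotted on His-deficient and His-containing plates and incubated at 30°C; growth on −His scored as interaction. Controls: Gal4bd-mouse p53 with Gal4ad-SV40 large T antigen.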
# [5] = biological target: T1, recombinant μ4 C-terminal domain; experiment: Isothermal titration calorimetry; assay type: binding; settings: purified components, synthetic peptide
# μ1, μ2 and μ3 subunits = experiment: Y2H of APP signal with other AP μ subunits; assay type: binding
# [6] = biological target: T2, recombinant μ4 C-terminal domain …; experiment: ITC
molecule,measurement,setting,value
C[C@H](NC(=O)Cc1cc(F)cc(F)c1)C(=O)N[C@H](C(=O)OC(C)(C)C)c1ccccc1 [DAPT],effect of DAPT on the decrease in steady-state CTFα levels,HeLa cells,abrogated the decrease in steady-state CTFα levels
same,C31 fragment levels/formation,"[1]; immunoblot, antibody to GFP","increased the levels of a smaller, soluble fragment"
same,difference in AICDγ-CFP levels / CTF accumulation with DAPT,"[1]; FFE mutation or μ4 depletion, incubation with DAPT","abolished by incubation with DAPT, resulting in the accumulation of equal amounts of CTFs under all conditions"
same,AICDγ-CFP formation/levels,"[1]; immunoblot, antibody to GFP",precluded AICDγ-CFP formation
same,CTFα-CFP levels,"[1]; immunoblot, antibody to GFP, DAPT 250 nM",increased CTFα-CFP levels
same,AICDγ formation/levels from CTFβ-GFP,[2],prevented AICDγ formation
same,CTFα and C31 from CTFβ-GFP,[2],resulted in the appearance of CTFα and C31
COC(=O)C[C@H](NC(=O)[C@H](C)NC(=O)[C@@H](NC(=O)OCc1ccccc1)C(C)C)C(=O)CF [Z-VAD-FMK] (Cbz-Val-Ala-Asp(OMe)-CH2F),C31 fragment levels/formation,"[1]; immunoblot, antibody to GFP",prevented
same,CTFα and C31 from CTFβ-GFP,[2],absence
"C[C@@H]1C[C@@H]([C@H](O)CC2CC(=O)NC(=O)C2)C(=O)[C@@H](C)C1 [cycloheximide, reference compound]",effect on APP-WT staining,"[3]; inhibition of protein synthesis, mock- and μ4-depleted cells",rapid disappearance of APP-WT staining in both mock- and μ4-depleted cells
APP tail: cytosolic tail of APP fused to Gal4bd,"Y2H interaction with ε, β4 and σ4",[4],did not bind to the APP tail
same,Y2H interaction with μ4,μ4 subunit of AP-4,interacted exclusively with the μ4 subunit of AP-4
same,Y2H binding to μ4 S257A/H256A/F255A,mutant μ4; Ser-257 to Ala together with His-256 and Phe-255 to Ala,completely abolished binding
same,Y2H binding to μ4 F255A/R283D,mutant μ4; double mutation of Phe-255 and Arg-283,completely abrogated
same,Y2H binding to μ4 S257A,mutant μ4; mutation of Ser-257 to Ala,no detectable effect
same,"Y2H binding to μ4 H256A, E265A or R283A","mutant μ4; single mutation of His-256, Glu-265, Arg-283 to Ala",little or no effect on the interaction
same,Y2H binding to μ4 F255A or R283D,"mutant μ4; single mutation of Phe-255 to Ala, or Arg-283 to Asp",drastically reduced
same,Y2H binding to μ4 H256A/E265A/R283A,mutant μ4; triple mutation,greatly decreased the interaction
APP-WT: wild-type APP expressed in HeLa cells,localization of APP to endosomes,"[3]; HeLa cells, normal conditions, n=11",74 ± 8%
ENPTAKAAEQ,binding site number / binding by ITC,[5],"but not a substituted ENPTAKAAEQ variant, bound"
YKFFE,"Y2H interaction with μ1, μ2, μ3","μ1, μ2 and μ3 subunits",does not bind to these μ subunits
YKYLE,Y2H interaction with μ4,μ4 subunit of AP-4,indeed bind to μ4
YRFLE,Y2H interaction with μ4,μ4 subunit of AP-4,indeed bind to μ4
B1,stoichiometry N,[6],1
